Data set [1] in a line: Selectivity index, ratio of CC50 for cytotoxicity against human A549 cells to IC50 for antiviral activity against Human adenovirus 5 infected in 293beta5 cells assessed as inhibition of plaque formation after 7 days. The note with it: read-out: Ratio CC50/IC50. It counts as toxicity, cell-based.
The test system of another data set is Human adenovirus 5. The experiment in a line: Antiviral activity against Human adenovirus 5 infected in 293beta5 cells assessed as inhibition of plaque formation incubated for 7 days by GFP reporter gene assay. It is filed as functional, organism-based. The note with it: Human mastadenovirus C, 293beta5, 168 h. The essentials: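 HAdV5-GFP plaque assay in 293β5 cells at low MOI. Inhibition is expressed as percent of the infected control, with single-dose screening at 10 μM. Compounds giving >90% inhibition went on to IC50 determination. Values are means ± SD of triplicate samples from three independent experiments.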

A short description of data set [2]: Cytotoxicity against human A549 cells assessed as reduction in cell viability after 48 hrs by alamar blue assay. It is filed as cell-based.

pIC50: −log10 of the molar value.

Our source for the selectivity ratio, IC50 and CC50 values is ChEMBL document CHEMBL4402567, “Structure-Activity Relationship Studies on Diversified Salicylamide Derivatives as Potent Inhibitors of Human Adenovirus Infection” (J Med Chem, 2020).

For the compound `O=C(NCc1ccc(Cl)cc1)c1cc(Cl)ccc1O`, in data set [1], the selectivity ratio at 168 h came out at 7.6. For the same compound, the pIC50 with Human adenovirus 5 was 5.45. For the same compound, the CC50 at 48 h in data set [2] amounted to 27.1 µM.
For `O=C(NCc1ccc(F)cc1Cl)c1cc(Cl)ccc1O`, in that order: 12.1, 5.59 and 30.9 µM.
Consider `O=C(Nc1cc(F)cc(C(F)(F)F)c1)c1ccccc1O`, for which the selectivity ratio at 168 h in data set [1] came out at 15.2. In addition, the pIC50 with Human adenovirus 5 was 5.97. The CC50 at 48 h in data set [2] was 16.3 µM.
For `CC(C)[C@H](NC(=O)c1cc(Cl)ccc1O)C(=O)Nc1cc(C(F)(F)F)cc(C(F)(F)F)c1`, in that order: 77.4, 6.40 and 30.9 µM.
With `O=C(NCc1ccc(C(F)(F)F)cc1)c1cc(Cl)ccc1O`, in data set [1], the selectivity ratio at 168 h was found to be 9.2. In the data set with Human adenovirus 5, the pIC50 was 5.59. The CC50 at 48 h in data set [2] amounted to 23.9 µM.
Consider `C[C@H](NC(=O)c1cc(Cl)ccc1O)C(=O)Nc1ccc([N+](=O)[O-])cc1Cl`, for which the selectivity ratio at 168 h in data set [1] was 26. Besides, the pIC50 with Human adenovirus 5 was 5.41. In data set [2], the CC50 at 48 h is 100 µM.
The corresponding values for `O=C(NCc1cc(F)cc(C(F)(F)F)c1)c1cc(Cl)ccc1O` are 15.1, 5.62 and 36.3 µM.
For `CC(C)[C@H](NC(=O)c1cc(Cl)ccc1O)C(=O)Nc1cc(F)cc(C(F)(F)F)c1`, in that order: 65.2, 6.18 and 43 µM.
For `O=C(NCc1ccc(C(F)(F)F)cc1F)c1cc(Cl)ccc1O`, in that order: 34.6, 5.88 and 45.6 µM.
With `O=C(NCc1ccc(Cl)cc1Cl)c1cc(Cl)ccc1O`, the selectivity ratio at 168 h in data set [1] is 17.9. The negative logarithm of the IC50 (pIC50) in the data set with Human adenovirus 5 was 5.76. Besides, the CC50 at 48 h in data set [2] is 30.9 µM.
For `O=C(N[C@@H](Cc1ccccc1)C(=O)Nc1cc(C(F)(F)F)cc(C(F)(F)F)c1)c1cc(Cl)ccc1O`, in that order: 44.9, 6.40 and 17.9 µM.
The corresponding values for `O=C(Nc1cc(F)cc(C(F)(F)F)c1)c1cccc(Cl)c1` are 6.9, 5.25 and 38.6 µM.
Take `CS(=O)(=O)Nc1ccc(Cl)cc1C(=O)NCC(=O)Nc1ccc([N+](=O)[O-])cc1Cl`: in data set [1], the selectivity ratio at 168 h amounted to 14.6. Besides, the pIC50 with Human adenovirus 5 is 5.02. The CC50 at 48 h in data set [2] is 141 µM.
For `Cc1ccc(CNC(=O)c2cc(Cl)ccc2O)cc1`, in that order: 10.8, 5.09 and 87.7 µM.
For `CC(C)(C)OC(=O)CC[C@H](NC(=O)c1cc(Cl)ccc1O)C(=O)Nc1ccc([N+](=O)[O-])cc1Cl`, in that order: 34.2, 6.17 and 22.9 µM.
Take `O=C(NCCc1ccc(F)cc1)c1cc(Cl)ccc1O`: the selectivity ratio at 168 h in data set [1] worked out at 39.1. Moreover, in the data set with Human adenovirus 5, the pIC50 is 5.40. For the same compound, in data set [2], the CC50 at 48 h stood at 154 µM.
The corresponding values for `CC(C)[C@H](NC(=O)c1cc(Cl)ccc1O)C(=O)Nc1ccc(F)c(F)c1` are 32.1, 5.53 and 95 µM.
As for `Cc1ccc(O)c(C(=O)Nc2cc(F)cc(C(F)(F)F)c2)c1`, in data set [1], the selectivity ratio at 168 h is 23.3. Further, the pIC50 with Human adenovirus 5 is 6.19. In addition, the CC50 at 48 h in data set [2] amounted to 15.2 µM.
For `O=C(Cc1cc(Cl)ccc1O)Nc1cc(F)cc(C(F)(F)F)c1`, in that order: 4.8, 5.31 and 23.7 µM.
As to `O=C(NCc1ccc([N+](=O)[O-])cc1)c1cc(Cl)ccc1O`, in data set [1], the selectivity ratio at 168 h is 26.7. Further, the pIC50 in the data set with Human adenovirus 5 is 5.18. Moreover, in data set [2], the CC50 at 48 h stood at 175 µM.
The corresponding values for `O=C(NCc1ccc(C(F)(F)F)c(F)c1)c1cc(Cl)ccc1O` are 15.9, 5.85 and 22.3 µM.
